This is an account of results in ChEMBL document CHEMBL1240476, “Synthesis and antiproliferative activity of indolizinophthalazine-5,12-dione derivatives, DNA topoisomerase IB inhibitors” (Eur J Med Chem, 2010).

Assay [1] is described as follows: Cytotoxicity against human GLC82 cells after 48 hrs by MTT assay. Format: functional, cell-based. The following applies: GLC82, 48 h. In general terms: Tetrazolium assays rely on reduction of a dye to a coloured formazan, in cell work by metabolically active cells.
Assay [2] has as its system NCI-H460. Description: Cytotoxicity against human NCI-H460 cells after 48 hrs by MTT assay. Format: functional, cell-based. The settings on record: NCI-H460, 48 h.
A short description of assay [3]: Cytotoxicity against human MCF7/ADR cells after 48 hrs by MTT assay. The format is functional, cell-based. The settings on record: NCI/ADR-RES.
Assay [4] deals with MCF7. Put plainly: Cytotoxicity against human MCF7 cells after 48 hrs by MTT assay. The following applies: MCF7, 48 h. The format is functional, cell-based.
Assay [5] can be described thus: Inhibition of topoisomerase 1B-mediated relaxation of supercoiled pBR322 DNA at 125 uM after 30 mins by agarose gel electrophoresis. The gist of the method:
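TOP1-mediated relaxation of supercoiled DNA: enzyme and DNA incubated with serially diluted compound, 1 to 125 across four lanes. Controls were DNA without enzyme or drug, and DNA plus enzyme without drug. Read-out was the supercoiled versus relaxed DNA bands, scored as percent inhibition of TOP1 catalytic activity.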

A short description of assay [6]: Inhibition of topoisomerase 1B-mediated relaxation of supercoiled pBR322 DNA at 1 uM after 30 mins by agarose gel electrophoresis. Summed up: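 TOP1 relaxation of supercoiled DNA was run with enzyme, DNA and serially diluted drug (1 to 125). Controls were DNA without enzyme or drug, and DNA plus enzyme without drug. Supercoiled and relaxed DNA bands were resolved by gel and compared.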

Each structure is given as a SMILES string.

In the case of `CC(=O)c1c2c(n3ccccc13)C(=O)c1cnncc1C2=O`, the IC50 (in general, the concentration that inhibits the measured activity by half) in assay [1] stood at 24.7 µM; in assay [2], 21.3 µM; in assay [3], 11.2 µM.
Turning to `CCOC(=O)c1c2c(n3cccc(Cl)c13)C(=O)c1cnncc1C2=O`, the IC50 in assay [1] is 1.09 µM; in assay [2], 1.44 µM; in assay [4], 1.2 µM; in assay [3], 1.6 µM.
`N#Cc1c2c(n3ccccc13)C(=O)c1cnncc1C2=O`: the IC50 in assay [1] came out at 1.13 µM; in assay [2], 9.32 µM; in assay [4] it was 1.09 µM; in assay [3], 0.81 µM. Besides, the results for the inhibition in assay [5] and in assay [6] were 100% and 23%, respectively.
In the case of `CCOC(=O)c1c2c(n3cccc(C)c13)C(=O)c1cnncc1C2=O`, the IC50 turned out to be 10.3 µM in assay [1], 1.18 µM in assay [2], 1.22 µM in assay [4] and 1.55 µM in assay [3].
As for `CCOC(=O)c1c2c(n3cccc(O)c13)C(=O)c1cnncc1C2=O`, the IC50 in assay [1] was 11.6 µM; in assay [2] it was 23.5 µM; in assay [4] it was 20.8 µM; in assay [3], over 25 µM.
Taken in the same sequence, the figures for `CC(=O)c1c2c(n3cccc(F)c13)C(=O)c1cnncc1C2=O` were 1.85 µM, 10.6 µM, 10.7 µM and 13.2 µM.
On to `CCOC(=O)c1c2c(n3cc(C)ccc13)C(=O)c1cnncc1C2=O`, for which the IC50 in assay [1] came out at 9.87 µM; in assay [2] it was 11.1 µM; in assay [4] it was 12.2 µM; in assay [3] it was 18.7 µM.
For `CCOC(=O)c1c2c(n3ccccc13)C(=O)c1cnncc1C2=O`, the IC50 in assay [1], in assay [2], in assay [4] and in assay [3] was over 25 µM each time.
For `Cc1c2c(n3ccccc13)C(=O)c1cnncc1C2=O`, the IC50 in assay [1] turned out to be 1.92 µM; in assay [2], 1.21 µM; in assay [4], 1.67 µM; in assay [3], 14.1 µM.
On to `COC(=O)c1c2c(n3ccccc13)C(=O)c1cnncc1C2=O`, for which the IC50 amounted to 13.7 µM in assay [1], 9.94 µM in assay [2], 23.7 µM in assay [4] and 17 µM in assay [3].
Turning to `O=C1c2cnncc2C(=O)c2c1cc1ccccn21`, the IC50 in assay [1] is 10.8 µM; in assay [2], 11.4 µM; in assay [4], 14.7 µM; in assay [3], 11.7 µM.
For `CC[C@@]1(O)C(=O)OCc2c1cc1n(c2=O)Cc2cc3ccccc3nc2-1` [CAMPTOTHECIN], the half-maximal inhibitory concentration (IC50) in assay [1] and in assay [2] was over 25 µM throughout. In addition, the inhibition (in general, the change of the read-out against control, counted positive when it falls) in assay [5] is 73%.
